Tests used:
NF-κB = NF-κB activation in THP1-Blue NF-κB reporter cells; type: cell-based; conditions: compound 5 μM + LPS, compared with compound 1
Method in brief: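 THP1-Blue NF-κB cells at 10^5/well in RPMI with 10% FBS, pen/strep and Normocin. Test compound (1 mM DMSO stock) was diluted into LPS medium, giving final 5 μM compound ([…]), with LPS co-added. After 20 h, supernatant SEAP was measured colorimetrically with QuantiBlue at 630 nm. Two-point normalized: reference sulfonamide + LPS = 200%, LPS alone = 100%; mean ± SEM.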

ISRE = ISRE activity in ISRE-bla THP-1 reporter cells; type: cell-based; conditions: compound 5 μM + IFN-α, compared with compound 1
Method in brief: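 ISRE-bla THP-1 cells at 5×10^4/well in RPMI with 10% dialyzed FBS, 0.1 mM non-essential amino acids, 1 mM pyruvate and pen/strep. Test compound (1 mM DMSO stock) was diluted in IFN-α medium, giving final 5 μM compound ([…]) and final 100 U/mL IFN-α. Incubation 16 h, then CCF4-AM FRET substrate 3 h at RT in the dark. Excitation 405 nm; background-subtracted 465/535 nm emission ratio. Two-point normalized: reference sulfonamide + IFN-α = 200%, IFN-α alone = 100%; mean ± SEM.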

[1] = system: C57BL/6 (wild-type, WT) mice; type: in vivo
Method in brief: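 Female/male not stated; C57BL/6 wild-type mice aged 7–9 weeks, 8 per group. Test compound mixed with ovalbumin (20 μg/animal) and MPLA and injected into the gastrocnemius muscle on days 0 and 21. Mice then bled, and serum OVA-specific IgG titres measured by ELISA. Data given as mean ± SEM.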

[2] = Stability of compound in DMSO stock and in assay media; type: physicochemical

SMILES: CNC(=O)c1ccc(S(=O)(=O)Nc2cc(OC)c(Cl)cc2OC)cc1 [Compound 30, 4-(N-(4-chloro-2,5-dimethoxyphenyl)sulfamoyl)-N-methylbenzamide]
- NF-κB activity (in words) (NF-κB): completely inactive
- ISRE activity (in words) (ISRE): completely inactive

SMILES: CCOc1ccc(NS(=O)(=O)c2cc(OC)c(Cl)cc2OC)cc1 [Compound 31, 4-Chloro-N-(4-ethoxyphenyl)-2,5-dimethoxybenzenesulfonamide]
- NF-κB activity (in words) (NF-κB): inactivity
- ISRE activity (in words) (ISRE): inactivity

SMILES: CCOc1ccc(S(=O)(=O)N(C)c2cc(OC)c(Cl)cc2OC)cc1 [Compound 33, N-(4-chloro-2,5-dimethoxyphenyl)-4-ethoxy-N-methylbenzenesulfonamide]
- systemic toxicity, as indicated by behavior change or weight loss (in words) ([1]; mice co-immunized with MPLA, ovalbumin and compound): without demonstrable systemic toxicity
- OVA-specific IgG antibody titers versus MPLA alone (in words) ([1]; mice, n=8 per group, intramuscular, ovalbumin 20 μg/animal + MPLA + compound, days 0 and 21): statistically significant increases

SMILES: CCOc1ccc(S(=O)(=O)N(c2cc(OC)c(Cl)cc2OC)C(C)C)cc1 [Compound 40, N-(4-chloro-2,5-dimethoxyphenyl)-4-ethoxy-N-isopropylbenzenesulfonamide]
- NF-κB activity (in words) (NF-κB): eliminated the NF-κB activity
- ISRE activity (in words) (ISRE): retaining ISRE activity

SMILES: CCOc1ccc(S(=O)(=O)N(CC(C)C)c2cc(OC)c(Cl)cc2OC)cc1 [Compound 41, N-(4-chloro-2,5-dimethoxyphenyl)-4-ethoxy-N-isobutylbenzenesulfonamide]
- NF-κB activity (in words) (NF-κB): regained the activity
- ISRE activity (in words) (ISRE): regained the activity

SMILES: C#CCN(c1cc(OC)c(Cl)cc1OC)S(=O)(=O)c1ccc(OCC)cc1 [Compound 42, N-(4-chloro-2,5-dimethoxyphenyl)-4-ethoxy-N-(prop-2-yn-1-yl)benzenesulfonamide]
- NF-κB activity (in words) (NF-κB): retained activity almost equivalent to that of compound 1
- ISRE activity (in words) (ISRE): retained activity almost equivalent to that of compound 1

SMILES: C#CCCN(c1cc(OC)c(Cl)cc1OC)S(=O)(=O)c1ccc(OCC)cc1 [Compound 43, N-(but-3-yn-1-yl)-N-(4-chloro-2,5-dimethoxyphenyl)-4-ethoxybenzenesulfonamide]
- NF-κB activity (in words) (NF-κB): retained activity almost equivalent to that of compound 1
- ISRE activity (in words) (ISRE): retained activity almost equivalent to that of compound 1

SMILES: C#CCCCN(c1cc(OC)c(Cl)cc1OC)S(=O)(=O)c1ccc(OCC)cc1 [Compound 44, N-(4-chloro-2,5-dimethoxyphenyl)-4-ethoxy-N-(pent-4-yn-1-yl)benzenesulfonamide]
- NF-κB activity (in words) (NF-κB): retained activity almost equivalent to that of compound 1
- ISRE activity (in words) (ISRE): retained activity almost equivalent to that of compound 1

SMILES: C#CCOCCOCCOCCN(c1cc(OC)c(Cl)cc1OC)S(=O)(=O)c1ccc(OCC)cc1 [Compound 45, N-(4-chloro-2,5-dimethoxyphenyl)-4-ethoxy-N-(2-(2-(2-(prop-2-yn-1yloxy)ethoxy)ethoxy)ethyl)benzenesulfonamide]
- NF-κB activity (in words) (NF-κB): too long to retain activity
- ISRE activity (in words) (ISRE): too long to retain activity

SMILES: CCOc1ccc(S(=O)(=O)N(Cc2ccccc2)c2cc(OC)c(Cl)cc2OC)cc1 [Compound 46, N-benzyl-N-(4-chloro-2,5-dimethoxyphenyl)-4-ethoxybenzenesulfonamide]
- NF-κB activity (in words) (NF-κB): potent analogs
- ISRE activity (in words) (ISRE): potent analogs

SMILES: CCOc1ccc(S(=O)(=O)N(CCc2ccccc2)c2cc(OC)c(Cl)cc2OC)cc1 [Compound 47, N-(4-chloro-2,5-dimethoxyphenyl)-4-ethoxy-N-phenethylbenzenesulfonamide]
- NF-κB activity (in words) (NF-κB): potent analogs
- ISRE activity (in words) (ISRE): potent analogs

SMILES: CCOc1ccc(S(=O)(=O)N(C(C)=O)c2cc(OC)c(Cl)cc2OC)cc1 [Compound 48, N-(4-chloro-2,5-dimethoxyphenyl)-N-((4-ethoxyphenyl)sulfonyl)acetamide]
- ISRE activity (in words) (ISRE): active
- stability of stock in DMSO (in words) [2]: stable

SMILES: CCOC(=O)CN(c1cc(OC)c(Cl)cc1OC)S(=O)(=O)c1ccc(OCC)cc1 [Compound 49, Ethyl N-(4-chloro-2,5-dimethoxyphenyl)-N-((4-ethoxyphenyl)sulfonyl)glycinate]
- NF-κB activity (in words) (NF-κB): retained dual NF-κB and ISRE activities
- ISRE activity (in words) (ISRE): retained dual NF-κB and ISRE activities

SMILES: CCOC(=O)CCCN(c1cc(OC)c(Cl)cc1OC)S(=O)(=O)c1ccc(OCC)cc1 [Compound 50, Ethyl 4-((N-(4-chloro-2,5-dimethoxyphenyl)-4-ethoxyphenyl)sulfonamido)butanoate]
- NF-κB activity (in words) (NF-κB): retained dual NF-κB and ISRE activities
- ISRE activity (in words) (ISRE): retained dual NF-κB and ISRE activities

SMILES: CCOc1ccc(S(=O)(=O)N(CCCO)c2cc(OC)c(Cl)cc2OC)cc1 [Compound 51, N-(4-chloro-2,5-dimethoxyphenyl)-4-ethoxy-N-(3-hydroxypropyl)benzenesulfonamide]
- NF-κB activity (in words) (NF-κB): retained activity in both the assays
- ISRE activity (in words) (ISRE): retained activity in both the assays

SMILES: CCOc1ccc(S(=O)(=O)N(CCCNC(=O)OC(C)(C)C)c2cc(OC)c(Cl)cc2OC)cc1 [Compound 52, tert-Butyl (3-((N-(4-chloro-2,5-dimethoxyphenyl)-4-ethoxyphenyl)sulfonamido)propyl)carbamate]
- NF-κB activity (in words) (NF-κB): reduction in activity
- ISRE activity (in words) (ISRE): reduction in activity

SMILES: CCOc1ccc(S(=O)(=O)N(CCCC(=O)O)c2cc(OC)c(Cl)cc2OC)cc1 [Compound 53, 4-((N-(4-chloro-2,5-dimethoxyphenyl)-4-ethoxyphenyl)sulfonamido)butanoic acid]
- NF-κB activity (in words) (NF-κB): retaining the NF-κB activity
- ISRE activity (in words) (ISRE): reduction in ISRE activity

SMILES: CCNC(=O)CCCN(c1cc(OC)c(Cl)cc1OC)S(=O)(=O)c1ccc(OCC)cc1 [Compound 54, 4-((N-(4-chloro-2,5-dimethoxyphenyl)-4-ethoxyphenyl)sulfonamido)-N-ethylbutanamide]
- NF-κB activity (in words) (NF-κB): retaining the NF-κB activity
- ISRE activity (in words) (ISRE): reduction in ISRE activity

SMILES: CCOc1ccc(S(=O)(=O)N(CCCN)c2cc(OC)c(Cl)cc2OC)cc1.Cl [Compound 55, N-(3-aminopropyl)-N-(4-chloro-2,5-dimethoxyphenyl)-4-ethoxybenzenesulfonamide hydrochloride]
- NF-κB activity (in words) (NF-κB): recovered
- ISRE activity (in words) (ISRE): recovered

SMILES: CCOc1ccc(S(=O)(=O)N(CCCNC(=O)CCCCCNC(=O)c2ccc3c(c2)C(=O)OC32c3ccc(O)cc3Oc3cc(O)ccc32)c2cc(OC)c(Cl)cc2OC)cc1 [Compound 56, N-(6-((3-((N-(4-chloro-2,5-dimethoxyphenyl)-4-ethoxyphenyl)sulfonamido)propyl)amino)-6-oxohexyl)-3’,6’-dihydroxy-3-oxo-3H-spiro[isobenzofuran-1,9’-xanthene]-5-carboxamide]
- NF-κB activity (in words) (NF-κB): completely inactive
- ISRE activity (in words) (ISRE): completely inactive

SMILES: CCOc1ccc(S(=O)(=O)N(CCCNC(=O)CCCC[C@H]2SC[C@H]3NC(=O)N[C@H]32)c2cc(OC)c(Cl)cc2OC)cc1 [Compound 58, N-(3-((N-(4-chloro-2,5-dimethoxyphenyl)-4-ethoxyphenyl)sulfonamido)propyl)-5-((3aR,4R,6aS)-2-oxohexahydro-1H-thieno[3,4-d]imidazol-4-yl)pentanamide]
- NF-κB activity (in words) (NF-κB): equipotent to compound 1
- ISRE activity (in words) (ISRE): equipotent to compound 1

SMILES: CCOc1ccc(S(=O)(=O)Nc2cc(OC)c(N=[N+]=[N-])cc2OC)cc1 [Compound 59, N-(4-azido-2,5-dimethoxyphenyl)-4-ethoxybenzenesulfonamide]
- NF-κB activity (in words) (NF-κB): potent
- ISRE activity (in words) (ISRE): potent

SMILES: COc1ccc(S(=O)(=O)Nc2cc(OC)c(Cl)cc2OC)cc1N [Compound 60, 3-Amino-N-(4-chloro-2,5-dimethoxyphenyl)-4-methoxybenzenesulfonamide]
- NF-κB activity (in words) (NF-κB): resurgence of activity
- ISRE activity (in words) (ISRE): resurgence of activity

SMILES: C#CCN(c1cc(OC)c(N=[N+]=[N-])cc1OC)S(=O)(=O)c1ccc(OCC)cc1 [Compound 62, N-(4-azido-2,5-dimethoxyphenyl)-4-ethoxy-N-(prop-2-yn-1-yl)benzenesulfonamide]
- NF-κB activity (in words) (NF-κB): very potent
- ISRE activity (in words) (ISRE): very potent

SMILES: CCOc1ccc(S(=O)(=O)N(CCCNC(=O)CCCC[C@H]2SC[C@H]3NC(=O)N[C@H]32)c2cc(OC)c(N=[N+]=[N-])cc2OC)cc1 [Compound 64, N-(3-((N-(4-azido-2,5-dimethoxyphenyl)-4-ethoxyphenyl)sulfonamido)propyl)-5((3aR,4R,6aS)-2-oxohexahydro-1H-thieno[3,4-d]imidazol-4-yl)pentanamide]
- NF-κB activity (in words) (NF-κB): relatively weak activity
- ISRE activity (in words) (ISRE): relatively weak activity

From article PMC8992017 (Journal of medicinal chemistry, 2019)
